According to ChEMBL document CHEMBL1126945, “Synthesis and evaluation of 3-modified 1D-myo-inositols as inhibitors and substrates of phosphatidylinositol synthase and inhibitors of myo-inositol uptake by cells” (1993):

species: Rattus norvegicus; assay: Tested for inhibition of myo-inositol uptake in F111 rat fibroblast cells at 5 mM; assay type: functional
How it was run: (§1)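 F111 rat fibroblasts grown overnight on coverslips in inositol-free DMEM with 10% dialyzed calf serum and 10 μM myo-inositol, washed, then incubated 120 min at 37 °C, 5% CO₂ in Krebs-Ringer (HEPES pH 7.4) with 10 μM myo-[³H]inositol and 5 mM analogue. Washed, lysed in 1% SDS; radioactivity counted and normalised to BCA protein.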

Compound	inhibition at 5000 µM
O[C@H]1[C@@H](O)[C@H](O)C[C@H](O)[C@@H]1O	80%

biological target: T1, CDP-diacylglycerol--inositol 3-phosphatidyltransferase (Mus musculus) (UniProt Q8VDP6); assay: Tested for inhibition of phosphatidylinositol synthase from mouse brain at 5 mM
T1 sequence (whole entry): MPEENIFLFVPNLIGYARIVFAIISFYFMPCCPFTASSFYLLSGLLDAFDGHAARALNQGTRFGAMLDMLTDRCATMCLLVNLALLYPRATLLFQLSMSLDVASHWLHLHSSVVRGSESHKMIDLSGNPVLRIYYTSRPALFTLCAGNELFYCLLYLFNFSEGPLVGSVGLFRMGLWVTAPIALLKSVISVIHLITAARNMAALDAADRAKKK
How it was run: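 Mouse brain microsomal PtdIns synthase; incorporation of 0.5 mM myo-[2-³H]inositol into CHCl₃-soluble lipid at 37 °C with Tris-HCl pH 8.3, 48 mM MgCl₂, 0.5 mM CDP-dipalmitin, 0.25% Triton X-100, 5 mM analogue, 0.05 mg microsomal protein. Stopped at 20 min with HCl/MeOH and CHCl₃; organic phase scintillation counted. Averages of two or more determinations.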

inhibition	Compound
22%	O[C@@H]1[C@H](F)[C@@H](O)[C@@H](O)[C@H](O)[C@@H]1O
37%	O[C@@H]1[C@@H](O)[C@H](O)[C@@H](F)[C@@H](O)[C@H]1O
30%	O[C@@H]1[C@@H](O)[C@H](O)[C@@H](Cl)[C@@H](O)[C@H]1O
47%	O=C1[C@@H](O)[C@H](O)[C@@H](O)[C@H](O)[C@@H]1O
40%	O[C@@H]1[C@@H](O)[C@@H](O)[C@@H](S)[C@@H](O)[C@@H]1O
10%	CO[C@@H]1[C@H](O)[C@@H](O)[C@@H](O)[C@H](O)[C@@H]1N=[N+]=[N-]

The remaining lines, values behind:

Compound	inhibition
[N-]=[N+]=N[C@@H]1[C@H](O)[C@H](O)[C@@H](O)[C@@H](O)[C@@H]1O	17%
N[C@H]1[C@@H](O)[C@H](O)[C@H](O)[C@@H](O)[C@H]1O	19%
CO[C@H]1C[C@@H](O)[C@H](O)[C@H](O)[C@H]1O	28%
O[C@H]1[C@@H](O)[C@H](O)C[C@H](O)[C@@H]1O	9%

species: Rattus norvegicus; assay: Tested for inhibition of myo-[3H]inositol uptake in F111 rat fibroblast cells at 5 mM; assay type: functional; how it was run: as §1

Compound	inhibition at 5000 µM
O[C@@H]1[C@@H](O)[C@H](O)[C@@H](F)[C@@H](O)[C@H]1O	97%
N[C@H]1[C@@H](O)[C@H](O)[C@H](O)[C@@H](O)[C@H]1O	87%

biological target: T1, CDP-diacylglycerol--inositol 3-phosphatidyltransferase (Mus musculus); assay: Tested as substrate of phosphatidylinositol synthase in mouse brain by measuring percent CMP formation compared with myo-inositol tested at 5 mM; assay type: functional, tissue-based
How it was run: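 Mouse brain microsomes (12-day-old mice; 900g then 12000g pellet) as PtdIns synthase source. 37 °C, 50 mM Tris-HCl pH 8.3, 48 mM MgCl₂, 0.5 mM CDP-dipalmitin, 0.25% Triton X-100, 5 mM analogue or myo-inositol, 0.5 mg microsomal protein. Stopped in linear phase with CHCl₃-MeOH; aqueous CMP read at 280 nm. Expressed as % of myo-inositol; averages of two or more determinations.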

Formation	Compound
28%	O[C@@H]1[C@H](F)[C@@H](O)[C@@H](O)[C@H](O)[C@@H]1O
7%	O[C@@H]1[C@@H](O)[C@H](O)[C@@H](F)[C@@H](O)[C@H]1O
1%	O[C@@H]1[C@@H](O)[C@H](O)[C@@H](Cl)[C@@H](O)[C@H]1O
7%	O=C1[C@@H](O)[C@H](O)[C@@H](O)[C@H](O)[C@@H]1O
1.5%	O[C@@H]1[C@@H](O)[C@@H](O)[C@@H](S)[C@@H](O)[C@@H]1O
0%	CO[C@@H]1[C@H](O)[C@@H](O)[C@@H](O)[C@H](O)[C@@H]1N=[N+]=[N-]

The next lines start with the molecule.

Compound	Formation
[N-]=[N+]=N[C@@H]1[C@H](O)[C@H](O)[C@@H](O)[C@@H](O)[C@@H]1O	1%
O[C@H]1[C@H](O)[C@@H](O)[C@H](O)[C@@H](O)[C@H]1O	100%
N[C@H]1[C@@H](O)[C@H](O)[C@H](O)[C@@H](O)[C@H]1O	9%
CO[C@H]1C[C@@H](O)[C@H](O)[C@H](O)[C@H]1O	0%
O[C@H]1[C@@H](O)[C@H](O)C[C@H](O)[C@@H]1O	6%

tested on: not listed separately; assay: Michaelis-Menten constant was determined

Km	Compound
1500 µM	O[C@H]1[C@H](O)[C@@H](O)[C@H](O)[C@@H](O)[C@H]1O
